Reference: ChEMBL document CHEMBL5329147, “Synthesis of tryptanthrin appended dispiropyrrolidine oxindoles and their antibacterial evaluation” (RSC Med Chem, 2023)
≈ marks a conversion by molar mass, not a printed value.

Legend:
Format in all cases: functional
Staphylococcus aureus [1] = test: Antibacterial activity against methicillin resistant Staphylococcus aureus NRS 198 assessed as bacterial growth inhibition incubated for 18 to 24 hrs by broth microdilution method; conditions: time 18-24 hrs
Outline: (§1)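 CLSI broth microdilution in MHBII; overnight starter cultures (single MHA colony, 37 °C, shaking) adjusted by OD600 to 10^6 CFU/mL. Compounds from DMSO stocks (10 mg/mL), two-fold series 64–0.5 mg/L. Incubation 37 °C, 18-24 h. MIC = lowest concentration with no visible growth. Three independent determinations, each in duplicate.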

Staphylococcus aureus [2] = test: Antibacterial activity against methicillin resistant Staphylococcus aureus NRS 193 assessed as bacterial growth inhibition incubated for 18 to 24 hrs by broth microdilution method; conditions: time 18-24 hrs; outline: as §1
Staphylococcus aureus [3] = test: Antibacterial activity against methicillin resistant Staphylococcus aureus NRS 129 assessed as bacterial growth inhibition incubated for 18 to 24 hrs by broth microdilution method; conditions: time 18-24 hrs; outline: as §1
Staphylococcus aureus [4] = test: Antibacterial activity against methicillin resistant Staphylococcus aureus NRS 192 assessed as bacterial growth inhibition incubated for 18 to 24 hrs by broth microdilution method; conditions: time 18-24 hrs; outline: as §1
Staphylococcus aureus [5] = test: Antibacterial activity against methicillin sensitive Staphylococcus aureus ATCC 29213 assessed as bacterial growth inhibition incubated for 18 to 24 hrs by broth microdilution method; conditions: time 18-24 hrs; outline: as §1
Staphylococcus aureus [6] = test: Synergistic antibacterial activity against Staphylococcus aureus ATCC 29213 assessed as bacterial growth inhibition incubated for 24 hrs in presence of (S)-8''-Bromo-1-ethyl-1'-methyl-2,12''-dioxo-12''H-dispiro[indoline-3,4'-pyrrolidine-2',6''-indolo[2,1-b]quinazoline]-3',3'-dicarbonitrile by checkerboard assay
Outline: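 Checkerboard in 96-well plates: two-fold serial dilutions, one agent along abscissa, partner antibiotic along ordinate. Wells received ~10⁵ CFU/mL S. aureus ATCC 29213 in MHBII. Incubation 37 °C, 24 h. ΣFIC = FIC A + FIC B, each FIC being combination MIC divided by MIC alone.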

Staphylococcus aureus [7] = test: Antibacterial activity against methicillin resistant Staphylococcus aureus NRS 194 assessed as bacterial growth inhibition incubated for 18 to 24 hrs by broth microdilution method; conditions: time 18-24 hrs; outline: as §1
Staphylococcus aureus [8] = test: Antibacterial activity against methicillin resistant Staphylococcus aureus NRS 119 assessed as bacterial growth inhibition incubated for 18 to 24 hrs by broth microdilution method; conditions: time 18-24 hrs; outline: as §1
Staphylococcus aureus [9] = test: Antibacterial activity against vancomycin resistant Staphylococcus aureus […] 4 assessed as bacterial growth inhibition incubated for 18 to 24 hrs by broth microdilution method; conditions: time 18-24 hrs; outline: as §1
Staphylococcus aureus [10] = test: Antibacterial activity against methicillin resistant Staphylococcus aureus NRS 186 assessed as bacterial growth inhibition incubated for 18 to 24 hrs by broth microdilution method; conditions: time 18-24 hrs; outline: as §1
Staphylococcus aureus [11] = test: Antibacterial activity against Staphylococcus aureus ATCC 29213 assessed as bacterial growth inhibition incubated for 18 to 24 hrs by broth microdilution method; conditions: Staphylococcus aureus, ATCC 29213; time 18-24 hrs; read-out: MIC
Outline: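 CLSI broth microdilution. Overnight starter cultures (single colony, MHBII, 37 °C, shaking 18–24 h) were diluted by OD600 to 10^6 CFU/mL in MHBII. Two-fold dilutions from […] were made from 10 mg/mL DMSO stocks, then incubated 37 °C for 18-24 h. The MIC was the lowest concentration with no visible growth. Three independent runs, duplicate samples.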

Staphylococcus aureus [12] = test: Antibacterial activity against methicillin resistant Staphylococcus aureus NRS 191 assessed as bacterial growth inhibition incubated for 18 to 24 hrs by broth microdilution method; conditions: time 18-24 hrs; outline: as §1
Staphylococcus aureus [13] = test: Antibacterial activity against vancomycin resistant Staphylococcus aureus […] 12 assessed as bacterial growth inhibition incubated for 18 to 24 hrs by broth microdilution method; conditions: time 18-24 hrs; outline: as §1

Structure (SMILES): C[C@@H](O)[C@H]1C(=O)N2C(C(=O)O)=C(S[C@@H]3CN[C@H](C(=O)N(C)C)C3)[C@H](C)[C@H]12 [MEROPENEM]
- MIC (Staphylococcus aureus [1]): 64 µg/mL (≈ 167 µM)
- MIC (Staphylococcus aureus [2]): 64 µg/mL (≈ 167 µM)
- MIC (Staphylococcus aureus [3]): 4 µg/mL (≈ 10.4 µM)
- MIC (Staphylococcus aureus [4]): 8 µg/mL (≈ 20.9 µM)
- MIC (Staphylococcus aureus [5]): 0.125 µg/mL (≈ 0.326 µM)
- MIC (Staphylococcus aureus [6]): 0.63 µg/mL
- MIC (Staphylococcus aureus [7]): 1 µg/mL (≈ 2.61 µM)
- MIC (Staphylococcus aureus [8]): 64 µg/mL (≈ 167 µM)
- MIC (Staphylococcus aureus [9]): 64 µg/mL (≈ 167 µM)
- MIC (Staphylococcus aureus [10]): 8 µg/mL (≈ 20.9 µM)
- MIC (Staphylococcus aureus [11]): 0.063 µg/mL (≈ 0.164 µM)
- MIC (Staphylococcus aureus [12]): 64 µg/mL (≈ 167 µM)
- MIC (Staphylococcus aureus [13]): 8 µg/mL (≈ 20.9 µM)
